Where only a bound is given, the exact number is not on record here.

For data set [1], the system named is L1210. In words: Cytotoxicity against mouse L1210 cells. It is filed as functional, cell-based. The note with it: read-out: I50.
Data set [2] relates to L1210. Put plainly: Inhibition of DNA synthesis in mouse L1210 cells after 3 hrs by [3H]thymidine incorporation assay. The format is functional. The settings on record: L1210, 3 h, read-out: ED50 (the source's name). An outline of the steps: (§1)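 Cultured lymphoid leukemia L1210 cells; nucleic acid synthesis inhibition measured by a previously reported procedure, modified by adding 1% Me2SO for solubility.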
For orientation: Uptake of a labelled nucleoside into DNA is a usual measure of proliferation.

Data set [3] concerns P388 (Mus musculus). In words: Antitumor activity against mouse P388 cells allografted in mouse assessed as optimum dose administered qd from day 1 to 9.
Data set [4] has as its system P388 (Mus musculus). Put plainly: Antitumor activity against mouse P388 cells allografted in mouse assessed as tumor growth inhibition at optimum dose administered qd from day 1 to 9 relative to control.
Data set [5] concerns L1210. Put plainly: Inhibition of RNA synthesis in mouse L1210 cells after 3 hrs by [3H]uridine incorporation assay. It is filed as functional. The settings on record: L1210, 3 h, read-out: ED50 (the source's name). An outline of the steps:
as §1

Another data set relates to Calf thymus DNA. In words: Binding affinity to calf thymus helical DNA assessed as change in melting temperature by […] analysis. It is filed as nucleic-acid assay. The note with it: Bos taurus. An outline of the steps:
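Helix–coil transition temperature shift of isolated helical DNA in solution. Modified procedure: 0.010 M phosphate buffer with 10⁻⁵ M EDTA, pH 7.0, plus 5% Me2SO to solubilize compound.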

Data set [6] has as its system Salmonella typhimurium. Put plainly: Mutagenicity in Salmonella typhimurium TA1538 by Ames test in presence of S9 fraction. The format is toxicity, organism-based. The settings on record: salmonella enterica subsp. enterica serovar typhimurium. An outline of the steps:
(§2)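 Salmonella plate mutagenicity test; compounds tested at levels up to 1 μmol per plate.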

Data set [7] relates to Salmonella typhimurium. Put plainly: Mutagenicity in Salmonella typhimurium TA1537 by Ames test in presence of S9 fraction. The note with it: salmonella enterica subsp. enterica serovar typhimurium. It is filed as toxicity, organism-based. The gist of the method:
as §2
For orientation: In the Ames test, an excess of revertant colonies over the control signals mutagenicity.

Data set [8] has as its system Salmonella typhimurium. In words: Mutagenicity in Salmonella typhimurium TA1535 by Ames test. The settings on record: salmonella enterica subsp. enterica serovar typhimurium. The format is toxicity, organism-based. An outline of the steps: as §2
For data set [9], the system named is Salmonella typhimurium. In words: Mutagenicity in Salmonella typhimurium TA1536 by Ames test. The format is toxicity, organism-based. The settings on record: salmonella enterica subsp. enterica serovar typhimurium. The gist of the method: as §2
In data set [10] the test system is Salmonella typhimurium. In words: Mutagenicity in Salmonella typhimurium TA1537 by Ames test. It is filed as toxicity, organism-based. The note with it: salmonella enterica subsp. enterica serovar typhimurium. An outline of the steps:
as §2

The subject of data set [11] is Salmonella typhimurium. Put plainly: Mutagenicity in Salmonella typhimurium TA1538 by Ames test. It is filed as toxicity, organism-based. The note with it: salmonella enterica subsp. enterica serovar typhimurium. An outline of the steps: as §2
Data set [12] concerns Salmonella typhimurium. Put plainly: Mutagenicity in Salmonella typhimurium TA1535 by Ames test in presence of S9 fraction. The format is toxicity, organism-based. The settings on record: salmonella enterica subsp. enterica serovar typhimurium. An outline of the steps:
as §2

For data set [13], the system named is Salmonella typhimurium. Put plainly: Mutagenicity in Salmonella typhimurium TA1536 by Ames test in presence of S9 fraction. It is filed as toxicity, organism-based. The settings on record: salmonella enterica subsp. enterica serovar typhimurium. An outline of the steps: as §2

As for `CCCCCCCCCCCC(=O)NCC(=O)N[C@@H]1[C@@H](O)[C@H](O)[C@@H](Nc2ncnc3[nH]cnc23)O[C@H]1C`, the IC50 in the data set with L1210 [1] was above 10 µM. In addition, the EC50 in the data set on L1210 [2] amounted to 29 µM; in the data set with L1210 [5] it was 18 µM. Besides, the Activity in the data set on P388 (Mus musculus) [3] was found to be 1 mg/kg. The T/C (commonly the result in the treated group divided by that in the control group, in per cent) with P388 (Mus musculus) [4] came out at 137%.
As for `CC(C)CCCCCCCCCCCCC(=O)NCC(=O)N[C@@H]1[C@@H](O)[C@H](O)[C@@H](Nc2ncnc3[nH]cnc23)O[C@H]1C`, in the data set with L1210 [1], the IC50 is above 20 µM. For the same compound, the EC50 is 1.8 µM in the data set on L1210 [2] and 1.1 µM with L1210 [5]. In addition, in the data set on Calf thymus DNA, the ΔTm (in general, the change in melting temperature against a reference sample) worked out at 0.6 °C. The Activity in the data set on P388 (Mus musculus) [3] was 1 mg/kg. Besides, the T/C with P388 (Mus musculus) [4] was found to be 160%.
On to `CCCCCCCCCCCCCCCC(=O)NCC(=O)N[C@@H]1[C@@H](O)[C@H](O)[C@@H](Nc2ncnc3[nH]cnc23)O[C@H]1CO`, for which the IC50 in the data set with L1210 [1] is above 100 µM. Also, the EC50 with L1210 [2] was found to be 2.5 µM; in the data set on L1210 [5] it was 1.6 µM. Also, in the data set with Calf thymus DNA, the ΔTm was determined as 3.6 °C. For the same compound, in the data set with P388 (Mus musculus) [3], the Activity was 0.5 mg/kg. Besides, the T/C in the data set on P388 (Mus musculus) [4] came to 136%.
`CC(C)CCCCCCCCCCCCC(=O)NCC(=O)N[C@@H]1[C@@H](O)[C@H](O)[C@@H](Nc2ncnc3[nH]cnc23)O[C@H]1CO`: in the data set with L1210 [1], the IC50 is above 10 µM. Besides, the Activity result in the data set with Salmonella typhimurium [6] was “Non-toxic”; in the data set on Salmonella typhimurium [7] it was “Non-toxic”; in the data set with Salmonella typhimurium [8], “Non-toxic”; in the data set with Salmonella typhimurium [9], “Non-toxic”; with Salmonella typhimurium [10], “Non-toxic”; in the data set on P388 (Mus musculus) [3], 0.5 mg/kg. Also, the Activity result in the data set on Salmonella typhimurium [11], with Salmonella typhimurium [12] and in the data set on Salmonella typhimurium [13] was “Non-toxic” in each case. In addition, the values for the EC50 in the data set with L1210 [2] and with L1210 [5] were 1.6 µM and 0.69 µM, respectively. In addition, in the data set on Calf thymus DNA, the ΔTm came out at 1.7 °C. Further, the T/C with P388 (Mus musculus) [4] was 149%.
As to `CCOCCC(=O)NCC(=O)N[C@@H]1[C@@H](O)[C@H](O)[C@@H](Nc2ncnc3[nH]cnc23)O[C@H]1CO`, in the data set with L1210 [1], the IC50 is above 500 µM. Moreover, the EC50 in the data set with L1210 [2] and with L1210 [5] was above 1000 µM in each case. Also, the ΔTm in the data set with Calf thymus DNA amounted to 0.4 °C. The Activity in the data set on P388 (Mus musculus) [3] was determined as 3.1 mg/kg. Besides, in the data set with P388 (Mus musculus) [4], the T/C was below 125%.
Take `CC(C)CCCCCCCCCCCCC(=O)NCC(=O)N[C@@H]1[C@@H](O)[C@H](O)[C@@H](Nc2ncnc3[nH]cnc23)O[C@H]1C(O)CO` (stereo partly specified): the IC50 in the data set with L1210 [1] is above 5 µM. Further, the figures for the EC50 in the data set with L1210 [2] and in the data set with L1210 [5] were 0.4 µM and 1 µM, respectively. In addition, the Activity with P388 (Mus musculus) [3] came out at 0.5 mg/kg. In the data set with P388 (Mus musculus) [4], the T/C is reported as 154%.
On to `CCCCCCCCCCCC(=O)NCC(=O)N[C@@H]1[C@@H](O)[C@H](O)[C@@H](Nc2ncnc3[nH]cnc23)O[C@H]1CO`, for which the IC50 in the data set on L1210 [1] amounted to 3 µM. For the same compound, the Activity result in the data set on Salmonella typhimurium [6] is “Non-toxic”; with Salmonella typhimurium [7], “Non-toxic”; in the data set with Salmonella typhimurium [8], “Non-toxic”; in the data set on Salmonella typhimurium [9] it was “Non-toxic”; in the data set on Salmonella typhimurium [10] it was “Non-toxic”; in the data set on P388 (Mus musculus) [3] it was 1 mg/kg. Besides, the Activity entry in the data set on Salmonella typhimurium [11], with Salmonella typhimurium [12] and with Salmonella typhimurium [13] was “Non-toxic” in each case. Also, the EC50 amounted to 20 µM in the data set with L1210 [2] and 5.5 µM in the data set on L1210 [5]. In addition, the ΔTm in the data set on Calf thymus DNA worked out at 0.5 °C. Besides, the T/C with P388 (Mus musculus) [4] turned out to be 133%.
On to `COc1cccc2c1C(=O)c1c(O)c3c(c(O)c1C2=O)C[C@@](O)(C(=O)CO)C[C@@H]3O[C@H]1C[C@H](N)[C@H](O)[C@H](C)O1` [DOXORUBICIN], for which, in the data set with L1210 [1], the IC50 turned out to be 0.032 µM. For the same compound, the EC50 in the data set with L1210 [2] came to 1.5 µM; with L1210 [5] it was 0.67 µM. For the same compound, the ΔTm with Calf thymus DNA worked out at 13.6 °C. In addition, the Activity in the data set with P388 (Mus musculus) [3] turned out to be 1 mg/kg. Moreover, the T/C in the data set on P388 (Mus musculus) [4] is given as 193%.
For `CCCCCC(=O)NCC(=O)N[C@@H]1[C@@H](O)[C@H](O)[C@@H](Nc2ncnc3[nH]cnc23)O[C@H]1C`, in the data set with L1210 [1], the IC50 came to 250 µM. Further, the Activity result was “Non-toxic” in the data set on Salmonella typhimurium [6]; “Non-toxic” in the data set on Salmonella typhimurium [7]; “Non-toxic” in the data set with Salmonella typhimurium [8]; “Non-toxic” in the data set with Salmonella typhimurium [9]; “Non-toxic” in the data set with Salmonella typhimurium [10]; 0.5 mg/kg with P388 (Mus musculus) [3]. Also, the Activity result in the data set on Salmonella typhimurium [11], in the data set with Salmonella typhimurium [12] and in the data set with Salmonella typhimurium [13] was “Non-toxic” each time. The EC50 in the data set on L1210 [2] and in the data set with L1210 [5] was above 1000 µM throughout. In addition, the T/C in the data set with P388 (Mus musculus) [4] is below 125%.
Take `CCOCCC(=O)NCC(=O)N[C@@H]1[C@@H](O)[C@H](O)[C@@H](Nc2ncnc3[nH]cnc23)O[C@H]1C`: in the data set with L1210 [1], the IC50 is above 500 µM. Besides, the EC50 in the data set on L1210 [2] and in the data set with L1210 [5] was above 1000 µM in each case. Moreover, the Activity with P388 (Mus musculus) [3] was determined as 3.1 mg/kg. In the data set with P388 (Mus musculus) [4], the T/C was below 125%.
As to `CC(C)CCCCCCCCCCCCC(=O)N[C@@H]1[C@@H](O)[C@H](O)[C@@H](Nc2ncnc3[nH]cnc23)O[C@H]1C`, the IC50 in the data set on L1210 [1] is above 100 µM. The Activity result was “Non-toxic” with Salmonella typhimurium [6]; “Non-toxic” in the data set with Salmonella typhimurium [7]; “Non-toxic” in the data set with Salmonella typhimurium [8]; “Non-toxic” in the data set on Salmonella typhimurium [9]; “Non-toxic” in the data set on Salmonella typhimurium [10]; 0.5 mg/kg in the data set with P388 (Mus musculus) [3]. Further, the Activity result in the data set with Salmonella typhimurium [11], with Salmonella typhimurium [12] and in the data set with Salmonella typhimurium [13] was “Non-toxic” throughout. Moreover, the EC50 with L1210 [2] and in the data set on L1210 [5] was above 1000 µM throughout. The ΔTm in the data set with Calf thymus DNA was 0.5 °C. Besides, the T/C in the data set on P388 (Mus musculus) [4] is below 125%.
Take `CCCCCCCCCCCCCCCCC(NC(C)=O)C(=O)N[C@@H]1[C@@H](O)[C@H](O)[C@@H](Nc2ncnc3[nH]cnc23)O[C@H]1C` (stereo partly specified): the EC50 in the data set on L1210 [2] and with L1210 [5] was above 1000 µM each time.
